Assay results from different studies.
Protocols differ between the studies behind these lines.
MMP2: 72 kDa type IV collagenase (MMP2, Homo sapiens, UniProt P08253)
PRKCE: Protein kinase C epsilon type (PRKCE, Homo sapiens, UniProt Q02156)
UCHL1: Ubiquitin carboxyl-terminal hydrolase isozyme L1 (UCHL1, Homo sapiens, UniProt P09936)
F10: Coagulation factor X (F10, Homo sapiens, UniProt P00742)

COc1cc(Nc2ncc(F)c(Nc3ccc4c(n3)NC(=O)C(C)(C)O4)n2)cc(OC)c1OC  inhibition (Epithelial discoidin domain-containing receptor 1 (DDR1, Homo sapiens, UniProt Q08345); binding, competition with immobilised ligand; 10 µM): 100%
O=C(Nc1cccnn1)N1CCN([C@@H]2CCOc3cc(C(F)(F)F)ccc32)CC1  inhibition (MMP2; cell-free assay; 20 µM): 20%
CC(C)=CCC[C@]1(C)C=Cc2c(O)c3c(c(CC=C(C)C)c2O1)O[C@]12C(=C[C@@H]4C[C@H]1C(C)(C)O[C@@]2(C/C=C(/C)C(=O)O)C4=O)C3=O  inhibition (Histone-lysine N-methyltransferase SETD7 (SETD7, Homo sapiens, UniProt Q8WTS6); cell-free assay; 10 µM): -5%
C#Cc1n[nH]c2c(-c3cn([C@@H](C)c4ccccc4)c(=O)[nH]c3=O)cc(F)cc12  inhibition (PRKCE; enzyme activity, inhibitor; 0.1 µM): 7.2%
CCOC(=O)c1ccc(OC(=O)CCCCCNC(=N)N)cc1  inhibition (UCHL1; enzyme activity, inhibitor; 10 µM): 5%
C#Cc1n[nH]c2c(-c3cn(C(C)c4ccccn4)c(=O)[nH]c3=O)cc(F)cc12 (stereo not shown)  inhibition (PRKCE; enzyme activity, inhibitor; 1 µM): 3.8%
CN1CCN(c2nc(N)c3ccccc3n2)CC1  inhibition (Neuronal acetylcholine receptor subunit alpha-7 (CHRNA7, Homo sapiens, UniProt P36544); ligand displacement, radioligand; 0.1 µM): 31.9%
Cn1cc(-c2cc(F)cc(N3CCn4c(cc5c4CCCC5)C3=O)c2CO)cc(Nc2ccc(N3CCN(C4COC4)CC3)cn2)c1=O  inhibition (G protein-coupled receptor kinase 5 (GRK5, Homo sapiens, UniProt P34947); enzyme activity, inhibitor; 0.1 µM): 4%
CN(C)C(=O)COC(=O)Cc1ccc(OC(=O)c2ccc(NC(=N)N)cc2)cc1  inhibition (MMP2; enzyme activity, inhibitor; 10 µM): 83%
Cn1cc(-c2cccc(N3CCc4c(sc5c4CC(C)(C)C5)C3=O)c2CO)cc(Nc2ccncn2)c1=O  inhibition (G protein-coupled receptor kinase 6 (GRK6, Homo sapiens, UniProt P43250); enzyme activity, inhibitor; 1 µM): -1%
N=C(N)c1ccc2cc(OC(=O)c3ccc(N=C(N)N)cc3)ccc2c1  inhibition (UCHL1; enzyme activity, inhibitor; 10 µM): 0%
c1ccc(C(NCCNC(c2ccccc2)c2ccccc2)c2ccccc2)cc1  inhibition (F10; enzyme activity, inhibitor; 10 µM): -9%
CC(C)C[C@H](NC(=O)[C@H](Cc1ccccc1)NC(=O)c1cnccn1)B(O)O  inhibition (F10; enzyme activity, inhibitor; 33 µM): 48.8%
CCN(CC)CCCC[C@H](NC(=O)[C@H](CC(C)C)NC(=O)[C@H](C)NC(=O)[C@H](Cc1ccccc1)NC(=O)c1ccc(C(C)(C)C)cc1)C(=O)N[C@@H](CO)C(=O)OC  inhibition (Beta-2 adrenergic receptor (ADRB2, Homo sapiens, UniProt P07550); ligand displacement, radioligand; 10 µM): -1%
Cc1ncc(C)n2nc(/C=C/c3nc(N4CCCC4)cc(N4CCOCC4)n3)nc12  inhibition (MMP2; enzyme activity, inhibitor; 10 µM): 3%
COc1ccc(S(=O)(=O)N(CC(=O)NO)CC(C)C)cc1  inhibition (MMP2; enzyme activity, inhibitor; 0.1 µM): 71%
